Experimental data as given in paper PMC6369589 (Cell, 2019).
pIC50: −log10 of the molar value.

Legend:
Ae. aegypti NPYLR7 = Ae. aegypti NPYLR7 (Aedes aegypti, UniProt U5N1H5); experiment: GCaMP6s calcium cell-based assay, HEK293T cells expressing NPYLR7 and Gqα15
How it was run: (§1)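 HEK293T cells transiently co-transfected (Lipofectamine 2000) with 1 μg each of GCaMP6s, mouse Gqα15 and receptor plasmids. Cells were plated overnight in DMEM/FBS at 37°C, 5% CO2, then imaged in HBSS + 20 mM HEPES. Test agonist plus inhibitor added after 30 s baseline; GFP fluorescence read every 1 s for 5 min, normalized to baseline. Log(inhibitor)-response nonlinear fit; mean ± SD, 3 trials × 4 replicates.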

[1] = test system: Ae. aegypti female mosquitoes; experiment: Miniport olfactometer host-seeking after Glytube drug-feeding; format: in vivo, Aedes aegypti; details: fed in protein-rich artificial blood-meal, assayed 2 days after feeding
Ae. aegypti NPYLR5 = experiment: GCaMP6s calcium cell-based assay, HEK293T cells expressing NPYLR5 and Gqα15; set-up: species or system Aedes aegypti; details: dose-inhibition of TM30335 activation
How it was run: as §1

For `N=C(N)NCCC[C@H](NC(=O)CC1(CC(=O)N2CCN(C3c4ccccc4NC(=O)c4ccccc43)CC2)CCCC1)C(=O)NCCn1c(=O)n(-c2ccccc2)n(-c2ccccc2)c1=O` (stereo partly drawn) [BIIE0246], the pIC50 (Ae. aegypti NPYLR7) was 5.29, the “release from host-seeking suppression in miniport olfactometer” value [1] was “dose-dependent release from suppression” and the “effect on NPYLR5 responses to TM30335” value (Ae. aegypti NPYLR5) was “no effect”.
